Data on 24 compounds can be found in ChEMBL document CHEMBL1124725, “Inhibition of steroid 5 alpha-reductase by unsaturated 3-carboxysteroids” (J Med Chem, 1990).

Experiment [1] addresses T1, Steroid 5-alpha-reductase (Rattus norvegicus, UniProt P24008+P31214).
T1 sequence (P24008 whole entry): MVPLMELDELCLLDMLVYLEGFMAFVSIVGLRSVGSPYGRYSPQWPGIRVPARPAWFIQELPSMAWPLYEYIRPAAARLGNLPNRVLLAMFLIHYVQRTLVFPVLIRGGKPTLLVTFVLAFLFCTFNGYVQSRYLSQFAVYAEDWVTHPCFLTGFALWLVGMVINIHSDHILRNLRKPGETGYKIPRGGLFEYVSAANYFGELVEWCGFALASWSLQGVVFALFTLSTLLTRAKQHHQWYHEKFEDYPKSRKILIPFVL
T1 sequence (P31214 whole entry): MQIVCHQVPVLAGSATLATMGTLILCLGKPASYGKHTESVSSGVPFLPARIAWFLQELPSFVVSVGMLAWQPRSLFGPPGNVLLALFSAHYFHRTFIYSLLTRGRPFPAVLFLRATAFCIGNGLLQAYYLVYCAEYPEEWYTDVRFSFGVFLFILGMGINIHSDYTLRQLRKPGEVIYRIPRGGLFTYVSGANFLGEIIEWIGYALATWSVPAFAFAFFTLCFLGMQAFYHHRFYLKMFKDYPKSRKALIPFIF
Nature of the experiment: In vitro inhibition of Steroid 5-alpha-reductase in rat ventral prostates. Type of experiment: tissue-based, Prostate gland. The method in brief: (§1)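 Rat ventral prostate microsomes were incubated with [14C]T (1.2 μM) and test compound (0–10 μM), both dried from ethanol. Buffer was 20 mM sodium phosphate, pH 6.6, with 400 μM NADPH, at 37 °C for 20–30 min, keeping T consumption ≤20%. After ethyl acetate quench, DHT plus […] formation was measured. Apparent Ki came from Dixon analysis, or IC50 for hyperbolic inhibition; ranges reflect different enzyme preparations.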

The target in experiment [2] is T2, 3-oxo-5-alpha-steroid 4-dehydrogenase 2 (Homo sapiens, UniProt P31213).
T2 sequence (P31213 whole entry): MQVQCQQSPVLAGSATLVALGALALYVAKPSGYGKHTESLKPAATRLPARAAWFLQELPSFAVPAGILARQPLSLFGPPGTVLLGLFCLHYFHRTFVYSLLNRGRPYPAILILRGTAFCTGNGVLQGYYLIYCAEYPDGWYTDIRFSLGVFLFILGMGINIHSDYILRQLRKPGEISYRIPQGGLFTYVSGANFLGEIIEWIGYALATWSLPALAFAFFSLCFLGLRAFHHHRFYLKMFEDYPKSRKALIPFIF
Nature of the experiment: In vitro inhibition of Steroid 5-alpha-reductase in human prostatic tissue. The note with it: read-out: Ki app. In outline:
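Microsomes from surgically derived benign hyperplastic human prostate. Incubation was in 50 mM sodium citrate, pH 5.0, with 400 μM NADPH at 37 °C for 20–30 min, with ≤20% of T consumed. The reaction was quenched with ethyl acetate, and the read-out was total 5α-reduced products (DHT + ADIOL). Ki,app came from Dixon plots, or IC50 if nonlinear; ranges span microsome preparations.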

In experiment [3] the target is T1, Steroid 5-alpha-reductase. Nature of the experiment: In vitro inhibitory activity against Steroid 5-alpha-reductase was determined in rat ventral prostates expressed as apparent inhibition constant; Range is 20-30. Type of experiment: tissue-based, Prostate gland. In outline:
as §1

Experiment [4] deals with T2, 3-oxo-5-alpha-steroid 4-dehydrogenase 2. Nature of the experiment: In vitro inhibitory activity against Steroid 5-alpha-reductase was determined in human prostatic tissue expressed as apparent inhibition constant; Range is 7-12. As to conditions: read-out: Ki app. In outline:
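Microsomes from surgically derived benign hyperplastic human prostate. [14C]T (1.2 μM) and inhibitor (0–10 μM) were dried down from ethanol. Incubation was in 50 mM sodium citrate, pH 5.0, with 400 μM NADPH at 37 °C for 20–30 min, with ≤20% of T consumed. The reaction was quenched with ethyl acetate, and the read-out was total 5α-reduced products (DHT + ADIOL). Ki,app came from Dixon plots, or IC50 if nonlinear; ranges span microsome preparations.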

In experiment [5] the target is T1, Steroid 5-alpha-reductase. Nature of the experiment: In vitro inhibitory activity against Steroid 5-alpha-reductase was determined in rat ventral prostates expressed as apparent inhibition constant; Range is 35-50. Type of experiment: tissue-based, Prostate gland. In outline:
as §1

The target of experiment [6] is T2, 3-oxo-5-alpha-steroid 4-dehydrogenase 2. Nature of the experiment: In vitro inhibitory activity against Steroid 5-alpha-reductase was determined in human prostatic tissue expressed as apparent inhibition constant; Range is 7-18. As to conditions: read-out: Ki app.
Experiment [7] has as its target T1, Steroid 5-alpha-reductase. Nature of the experiment: In vitro inhibitory activity against 5-alpha reductase was determined in rat ventral prostates expressed as apparent inhibition constant. Type of experiment: tissue-based, Prostate gland. The method in brief:
as §1

Experiment [8] deals with T2, 3-oxo-5-alpha-steroid 4-dehydrogenase 2. Nature of the experiment: In vitro inhibitory activity against 5-alpha reductase was determined in human prostatic tissue expressed as apparent inhibition constant. As to conditions: read-out: Ki app. In outline: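 Microsomes from surgically obtained benign hyperplastic human prostate; 50 mM sodium citrate, pH 5.0, 37 °C, 20–30 min. Substrate [14C]testosterone 1.2 μM, NADPH 400 μM final, inhibitor 0–10 μM. Read-out is conversion to total 5α-reduced metabolites (DHT plus 5α-androstanediol), keeping T consumption ≤20%. Ki,app from Dixon analysis for linear inhibitors; ranges given across microsome preparations.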

Experiment [9] has the same target. In words: In vitro inhibitory activity against Steroid 5-alpha-reductase was determined in human prostatic tissue expressed as apparent inhibition constant; Range is 700-900.

Take `CC(C)N(C(=O)[C@H]1CCC2C3CCC4=C[C@@H](C(=O)O)CC[C@]4(C)C3CC[C@@]21C)C(C)C` (stereo partly drawn): the Ki app in [1] is on record as 2000 nM. Besides, the Ki in experiment [2] amounted to 200 nM.
In experiment [1], `CC(C)N(C(=O)[C@H]1CCC2C3CC=C4C=C(C(=O)O)CC[C@@H]4C3CC[C@@]21C)C(C)C` (stereo partly drawn) gave a Ki app of 140 nM.
The same measure, in the same setting: with `CC1=C2C=C(C(=O)O)CC[C@]2(C)C2CC[C@@]3(C)C(CC[C@@H]3C(=O)N(C(C)C)C(C)C)C2C1` (stereo partly drawn) the figure was 200 nM.
In turn, `CC(C)N(C(=O)[C@H]1CCC2C3CCC4=C[C@H](C(=O)O)CC[C@]4(C)C3CC[C@@]21C)C(C)C` (stereo partly drawn) registered a Ki app in experiment [1] of over 10000 nM. In addition, the Ki in [2] was determined as 570 nM.
Consider `CC(C)(C)NC(=O)[C@H]1CC[C@H]2[C@@H]3CC=C4C=C(C(=O)O)CC[C@]4(C)[C@H]3CC[C@]12C` [EPRISTERIDE], for which the Ki app in [3] is reported as 20 nM.
Take `CC(C)N(C(=O)[C@H]1CCC2C3CCC4=C(CCC(C(=O)O)=C4)C3CC[C@@]21C)C(C)C` (stereo partly drawn): the Ki app in experiment [1] was 290 nM.
In experiment [1], `CC1=C(C(=O)O)CC[C@@]2(C)C1=CCC1C2CC[C@@]2(C)C1CC[C@@H]2C(=O)N(C(C)C)C(C)C` (stereo partly drawn) gave a Ki app of 70 nM. For the same compound, the Ki in [2] worked out at 35 nM.
The corresponding values for `CC(C)N(C(=O)[C@H]1CCC2C3CCC4=CC(C(=O)O)=CC[C@]4(C)C3CC[C@@]21C)C(C)C` (stereo partly drawn) are 120 nM and 52 nM.
The corresponding values for `CC(C)N(C(=O)[C@H]1CCC2C3CC[C@H]4CC(C(=O)O)=CC[C@]4(C)C3CC[C@@]21C)C(C)C` (stereo partly drawn) are 110 nM and 85 nM.
In the same order, the values of `CC(C)N(C(=O)[C@H]1CCC2C3CC=C4C=C(C(=O)O)CC[C@]4(C)C3C=C[C@@]21C)C(C)C` (stereo partly drawn) are 47 nM and 7 nM.
`CC(C)N(C(=O)[C@H]1CCC2C3CC[C@H]4C=C(C(=O)O)C=C[C@]4(C)C3CC[C@@]21C)C(C)C` (stereo partly drawn) registered a Ki app in [1] of 65 nM. Besides, in [2], the Ki worked out at 62 nM.
In the same order, the values of `CC(C)N(C(=O)[C@H]1CCC2C3CC(F)=C4C=C(C(=O)O)CC[C@]4(C)C3CC[C@@]21C)C(C)C` (stereo partly drawn) are 33 nM and 32 nM.
The corresponding values for `CC(C)N(C(=O)[C@H]1CCC2C3CCC4=C[C@@](O)(C(=O)O)CC[C@]4(C)C3CC[C@@]21C)C(C)C` (stereo partly drawn) are over 10000 nM and 320 nM.
The compound `CC(C)N(C(=O)[C@H]1CCC2C3C=CC4=CC(C(=O)O)=CC[C@]4(C)C3CC[C@@]21C)C(C)C` (stereo partly drawn) yielded a Ki app in experiment [1] of 300 nM. Besides, the Ki in experiment [4] is 7 nM.
Compound `CC(C)N(C(=O)[C@H]1CCC2C3CCC4=C[C@](O)(C(=O)O)CC[C@]4(C)C3CC[C@@]21C)C(C)C` (stereo partly drawn) showed a Ki app in [1] of over 10000 nM. In [2], the Ki was determined as 220 nM.
As for `CC(C)N(C(=O)[C@H]1CCC2C3CC=C4C=C(C(=O)O)CC[C@]4(C)C3CC[C@@]21C)C(C)C` (stereo partly drawn), in [5], the Ki app stood at 35 nM. Also, in [6], the Ki was found to be 7 nM.
The compound `CC(C)N(C(=O)[C@H]1CC[C@H]2[C@@H]3CC[C@H]4C(F)=C(C(=O)O)CC[C@]4(C)[C@H]3CC[C@]12C)C(C)C` returned a Ki app in [1] of 35 nM.
In [1], `C[C@]12CCC(C(=O)O)=CC1=CCC1C2CC[C@@]2(C)C1CC[C@@H]2C#N` (stereo partly drawn) showed a Ki app of 140 nM. The Ki in experiment [2] is 790 nM.
In the same order, the values of `CC(C)N(C(=O)[C@H]1CC[C@H]2[C@@H]3CC[C@H]4CC(C(=O)O)CC[C@]4(C)[C@H]3CC[C@]12C)C(C)C` (stereo partly drawn) are 340 nM and 2200 nM.
Turning to `CC(C)N(C(=O)[C@H]1CCC2C3CC[C@H]4C=C(C(=O)O)CC[C@]4(C)C3CC[C@@]21C)C(C)C` (stereo partly drawn), in experiment [7], the Ki app was 70 nM. Besides, the Ki in experiment [8] was 30 nM.
`CC(CO)[C@@H]1CCC2C3CCC4C=C(C(=O)O)CC[C@]4(C)C3CC[C@@]21C` (stereo partly drawn) gave a Ki app in experiment [1] of 155 nM. In experiment [2], the Ki was determined as 5000 nM.
The corresponding values for `CC(C)N(C(=O)[C@H]1CCC2C3CC=C4C=C(C(=O)O)C=C[C@]4(C)C3CC[C@@]21C)C(C)C` (stereo partly drawn) are 600 nM and 60 nM.
For orientation: IC50 means the concentration at which inhibition is half-maximal. Take `CC(C)N(C(=O)[C@H]1CCC2C3CC(C(F)(F)F)=C4C=C(C(=O)O)CC[C@]4(C)C3CC[C@@]21C)C(C)C` (stereo partly drawn): the Ki app in [1] is reported as 1000 nM. In addition, in [9], the IC50 stood at 700 nM.
`CC(C)(C)NC(=O)[C@H]1CC[C@H]2[C@@H]3CC[C@H]4C=C(C(=O)O)CC[C@]4(C)[C@H]3CC[C@]12C` showed a Ki app in [1] of 11 nM. For the same compound, the Ki in experiment [2] is 110 nM.
